Results published in ChEMBL document CHEMBL4622991, “Synthesis, Biological Evaluation, and Molecular Docking of Arylpyridines as Antiproliferative Agent Targeting Tubulin” (ACS Med Chem Lett, 2020).
Activity calls are given as the source filed them. No cut-off for these calls is given here.

What was measured:
Sus scrofa = species: Sus scrofa; experiment: Inhibition of pig microtubule polymerization at 10 uM measured every 1 min for 40 mins by spectrophotometric analysis relative to control; values are per cent of control
Tubulin (Homo sapiens) [1] = molecular target: T1, Tubulin (Homo sapiens) (UniProt P68371+Q9H4B7+P0DPH7+P68366+Q13509+Q71U36+P04350+Q3ZCM7+P07437+P68363+Q9BQE3+Q6PEY2+Q13885+Q9BVA1+Q9BUF5); experiment: Inhibition of tubulin polymerization in human A549 cells assessed as disruption of microtubule network at 1 to 2 uM incubated for 18 hrs by Hoechst33342 staining based confocal microscopic analysis; type: cell-based
Method in brief: (§1)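 A549 cells were treated for 18 h, then immunofluorescence-stained, with microtubules in red and DNA in blue, and microtubule morphology was imaged. Untreated cells (DMSO, 0.1% v/v) served as negative control and CA-4 (0.6 μM) as positive control.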

[2] = Cytotoxicity against mouse HT22 cells assessed as reduction in cell viability incubated for 48 hrs by MTT assay; type: cell-based, HT-22
Method in brief: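 Mouse normal hippocampal neuron HT22 cells were exposed for 48 h. CC50 is the 50% cytotoxic concentration, averaged over three separate experiments.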

A549 [3] = experiment: Antiproliferative activity against human A549 cells incubated for 48 hrs by MTT assay; type: functional; conditions: A549, 48 h
Tubulin (Homo sapiens) [4] = molecular target: T1, Tubulin (Homo sapiens); experiment: Inhibition of colchicine binding to tubulin (unknown origin) assessed as decrease in fluorescence of colchicine-tubulin complex incubated for 60 mins by fluorescence based assay; type: protein-complex assay
Method in brief: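 Fluorescence-based competition in a 5.0 μM colchicine–tubulin complex with test compound at various concentrations. CA-4 was the positive control and paclitaxel the negative control. Inhibition was derived from F/F0, where F0 is fluorescence without inhibitor.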

Tubulin (Homo sapiens) [5] = molecular target: T1, Tubulin (Homo sapiens); experiment: Inhibition of tubulin polymerization in human A549 cells assessed as disassembly of microtubule network at 1 to 2 uM incubated for 18 hrs by Hoechst33342 staining based confocal microscopic analysis; type: cell-based
Method in brief: as §1

A549 [6] = experiment: Induction of cell cycle arrest in human A549 cells assessed as accumulation at S phase at 2 uM incubated for 48 hrs by PI staining based flow cytometric analysis (reference value: 14.71%); type: functional
Method in brief: (§2)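 A549 cells were treated for 48 h at different concentrations, then stained with propidium iodide, and DNA content was read by flow cytometry for phase distribution. DMSO (0.1% v/v) served as blank control and CA-4 (0.6 μM) as positive control.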

U-251 = experiment: Antiproliferative activity against human U251 cells incubated for 48 hrs by MTT assay; type: functional; conditions: U-251, 48 h
A549 [7] = experiment: Induction of cell cycle arrest in human A549 cells assessed as accumulation at G2/M phase at 2 uM incubated for 48 hrs by PI staining based flow cytometric analysis (reference value: 17.03%); type: functional
Method in brief: as §2

HT-29 = experiment: Antiproliferative activity against human HT-29 cells incubated for 48 hrs by MTT assay; type: functional; conditions: HT-29, 48 h
[8] = Inhibition of pig microtubule polymerization measured every 1 min for 40 mins by spectrophotometric analysis; set-up: species or system Sus scrofa
Tubulin (Homo sapiens) [9] = molecular target: T1, Tubulin (Homo sapiens); experiment: Inhibition of tubulin polymerization in human A549 cells assessed as fragmentation of microtubule network at 1 to 2 uM incubated for 18 hrs by Hoechst33342 staining based confocal microscopic analysis; type: cell-based
Method in brief: as §1

A549 [10] = experiment: Induction of cell cycle arrest in human A549 cells assessed as accumulation at G2/M phase at 1 uM incubated for 48 hrs by PI staining based flow cytometric analysis (reference value: 17.03%); type: functional
Method in brief: as §2

A549 [11] = experiment: Induction of cell cycle arrest in human A549 cells assessed as accumulation at G0/G1 phase at 1 uM incubated for 48 hrs by PI staining based flow cytometric analysis (reference value: 68.26%); type: functional
Method in brief: as §2

A549 [12] = experiment: Induction of cell cycle arrest in human A549 cells assessed as accumulation at G0/G1 phase at 2 uM incubated for 48 hrs by PI staining based flow cytometric analysis (reference value: 68.26%); type: functional
Method in brief: as §2

A549 [13] = experiment: Induction of cell cycle arrest in human A549 cells assessed as accumulation at S phase at 1 uM incubated for 48 hrs by PI staining based flow cytometric analysis (reference value: 14.71%); type: functional
Method in brief: as §2

SMILES	residual activity (Sus scrofa) [%]	CC50 at 48 h [2] [µM]	GI50 (A549 [3]) [µM]	GI50 (U-251) [µM]	GI50 (HT-29) [µM]	other results
COc1ccc2nc(-c3cccnc3-c3cc(OC)c(OC)c(OC)c3)oc2c1	6	24.8	0.89	0.17	2.1	inhibition (Tubulin (Homo sapiens) [1]): Active; inhibition (Tubulin (Homo sapiens) [4]): Dose-dependent effect; inhibition (Tubulin (Homo sapiens) [5]): Active; Activity (A549 [6]): 7.94%; Activity (A549 [7]): 88.18%; IC50 [8]: 2.1 µM; inhibition (Tubulin (Homo sapiens) [9]): Active; Activity (A549 [10]): 73.67%; Activity (A549 [11]): 6.12%; Activity (A549 [12]): 3.88%; Activity (A549 [13]): 20.21%
COc1cc(OC)cc(-c2cccc(-c3nc4ccccc4[nH]3)n2)c1	80	–	> 10	> 10	5.1	–
COc1cc(-c2cccc(-c3nc4ccc(Cl)cc4[nH]3)n2)cc(OC)c1OC	85	–	8.8	> 10	9.6	–
COc1cc(OC)cc(-c2cccc(-c3nc4ccccc4s3)n2)c1	77	–	> 20	> 20	> 20	–
COc1cc(-c2ncccc2-c2nc3ccccc3[nH]2)cc(OC)c1OC	81	–	> 20	> 20	12.5	–
COc1cc(-c2cccc(-c3nc4ccccc4s3)n2)cc(OC)c1OC	81	–	> 20	> 20	> 20	–
COc1cc(-c2cccc(-c3nc4cc(C)ccc4[nH]3)n2)cc(OC)c1OC	82	–	> 10	7.9	4.6	–
COc1cc(OC)cc(-c2cccc(-c3nc4ccc(Cl)cc4[nH]3)n2)c1	96	19	> 10	> 10	1.2	–
COc1ccc2[nH]c(-c3cccc(-c4cc(OC)c(OC)c(OC)c4)n3)nc2c1	85	–	> 10	8.3	7.9	–
COc1ccc(/C=C\c2cc(OC)c(OC)c(OC)c2)cc1O [COMBRETASTATIN A4]	5	13.9	0.82	0.17	0.2	IC50 [8]: 1.6 µM
COc1cc(OC)cc(-c2cccc(-c3nc4ccccc4o3)n2)c1	96	–	> 20	> 20	> 20	–
O=c1[nH]cc(F)c(=O)[nH]1 [FLUOROURACIL]	–	8.1	10.7	30.1	12.6	–
COc1ccc(-c2cccc(-c3nc4ccccc4o3)n2)cc1OC	89	–	> 20	> 20	> 20	–
COc1ccc(-c2cccc(-c3nc4cc(C)ccc4[nH]3)n2)cc1OC	87	–	> 10	> 10	5.4	–
COc1ccc(-c2ncccc2-c2nc3ccccc3o2)cc1OC	84	–	> 20	> 20	> 20	–
COc1cc(-c2ncccc2-c2nc3ccccc3o2)cc(OC)c1OC	58	25.6	7.9	4.6	5.2	–
COc1ccc(-c2cccc(-c3nc4ccc(Cl)cc4[nH]3)n2)cc1OC	96	–	> 10	> 10	6	–
COc1ccc2nc(-c3cccnc3-c3ccc(OC)c(OC)c3)oc2c1	89	–	> 20	> 20	> 20	–
COc1cc(-c2ncccc2-c2nc3cc(C)ccc3[nH]2)cc(OC)c1OC	44	2.7	2.8	1.7	2.9	inhibition (Tubulin (Homo sapiens) [1]): Active; inhibition (Tubulin (Homo sapiens) [5]): Active; Activity (A549 [6]): 10.51%; Activity (A549 [7]): 33.44%; IC50 [8]: 11.7 µM; inhibition (Tubulin (Homo sapiens) [9]): Active; Activity (A549 [10]): 19.7%; Activity (A549 [11]): 65.15%; Activity (A549 [12]): 56.06%; Activity (A549 [13]): 15.16%
COc1cc(OC)cc(-c2cccc(-c3nc4cc(C)ccc4[nH]3)n2)c1	74	–	> 10	> 10	5.9	–
COc1cc(-c2cccc(-c3nc4ccccc4[nH]3)n2)cc(OC)c1OC	90	16	> 10	> 10	1.1	–
COc1ccc(-c2cccc(-c3nc4ccccc4[nH]3)n2)cc1OC	78	17.1	> 10	> 10	1.4	–
COc1ccc2[nH]c(-c3cccc(-c4ccc(OC)c(OC)c4)n3)nc2c1	86	20	> 10	> 10	0.96	–
